Assay results reported in ChEMBL document CHEMBL1156676, “Peptidyl 3-substituted 1-hydroxyureas as isosteric analogues of succinylhydroxamate MMP inhibitors” (Eur J Med Chem, 2008).
Where a SMILES comes first, the peptide text is derived from it. The star is where a group is joined. Cbz = O=C(OCc1ccccc1)*

Experiments:
Matrilysin = target: T1, Matrilysin (Homo sapiens, UniProt P09237); assay: Inhibition of human recombinant MMP7
T1 sequence (P09237 whole entry): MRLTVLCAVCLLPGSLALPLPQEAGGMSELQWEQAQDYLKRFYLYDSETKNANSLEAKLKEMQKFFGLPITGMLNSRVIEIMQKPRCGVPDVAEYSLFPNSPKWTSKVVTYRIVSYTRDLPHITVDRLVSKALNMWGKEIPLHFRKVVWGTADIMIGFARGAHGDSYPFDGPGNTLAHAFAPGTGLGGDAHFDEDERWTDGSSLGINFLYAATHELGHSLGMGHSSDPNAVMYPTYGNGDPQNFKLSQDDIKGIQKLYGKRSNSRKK
In short: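 MMP-7 proenzyme was APMA-activated (1 mM, 1 h, 37 °C), final 2.4 nM. Incubated 4 h at 25 °C with inhibitor at seven concentrations in Tris 50 mM pH 7.5/NaCl 150 mM/CaCl2 10 mM/Brij 35 0.05%/DMSO 1%. Cleavage of Mca-Lys-Pro-Leu-Gly-Leu-Dpa-Ala-Arg-NH2 was followed fluorimetrically (325/400 nm) every 15 s over 20 min, triplicate.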

[1] = target: Matrix metalloproteinase-9 (Homo sapiens, UniProt P14780); assay: Inhibition of human recombinant MMP9
In short: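 Pro-MMP-9 activated with APMA 1 mM, 1 h, 37 °C, used at 2.7 nM final. Preincubated 4 h at 25 °C with seven inhibitor concentrations in Tris 50 mM pH 7.5, NaCl 150 mM, CaCl2 10 mM, Brij 35 0.05%, DMSO 1%. Hydrolysis of Mca-Lys-Pro-Leu-Gly-Leu-Dpa-Ala-Arg-NH2 monitored by fluorescence (325/400 nm) every 15 s for 20 min, triplicate.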

[2] = target: 72 kDa type IV collagenase (Homo sapiens, UniProt P08253); assay: Inhibition of human recombinant MMP2
Interstitial collagenase = target: T2, Interstitial collagenase (Homo sapiens, UniProt P03956); assay: Inhibition of human recombinant MMP1
T2 sequence (P03956 whole entry): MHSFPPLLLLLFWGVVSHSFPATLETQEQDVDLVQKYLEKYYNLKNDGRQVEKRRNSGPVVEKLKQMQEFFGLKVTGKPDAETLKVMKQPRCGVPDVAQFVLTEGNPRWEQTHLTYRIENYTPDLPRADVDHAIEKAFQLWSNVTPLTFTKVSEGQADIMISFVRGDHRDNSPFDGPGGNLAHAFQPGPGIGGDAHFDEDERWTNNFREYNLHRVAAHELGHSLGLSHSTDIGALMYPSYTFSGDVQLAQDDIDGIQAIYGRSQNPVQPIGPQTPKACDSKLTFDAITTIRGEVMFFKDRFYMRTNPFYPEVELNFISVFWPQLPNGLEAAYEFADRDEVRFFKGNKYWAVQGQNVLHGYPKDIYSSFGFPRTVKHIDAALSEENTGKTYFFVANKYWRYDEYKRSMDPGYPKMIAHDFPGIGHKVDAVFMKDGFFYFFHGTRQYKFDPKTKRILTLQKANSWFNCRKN

Neutrophil collagenase = Neutrophil collagenase (Homo sapiens, UniProt P22894); assay: Inhibition of human recombinant MMP8
Stromelysin-1 = Stromelysin-1 (Homo sapiens, UniProt P08254); assay: Inhibition of human recombinant MMP3
Stromelysin-1, sequence (P08254 whole entry): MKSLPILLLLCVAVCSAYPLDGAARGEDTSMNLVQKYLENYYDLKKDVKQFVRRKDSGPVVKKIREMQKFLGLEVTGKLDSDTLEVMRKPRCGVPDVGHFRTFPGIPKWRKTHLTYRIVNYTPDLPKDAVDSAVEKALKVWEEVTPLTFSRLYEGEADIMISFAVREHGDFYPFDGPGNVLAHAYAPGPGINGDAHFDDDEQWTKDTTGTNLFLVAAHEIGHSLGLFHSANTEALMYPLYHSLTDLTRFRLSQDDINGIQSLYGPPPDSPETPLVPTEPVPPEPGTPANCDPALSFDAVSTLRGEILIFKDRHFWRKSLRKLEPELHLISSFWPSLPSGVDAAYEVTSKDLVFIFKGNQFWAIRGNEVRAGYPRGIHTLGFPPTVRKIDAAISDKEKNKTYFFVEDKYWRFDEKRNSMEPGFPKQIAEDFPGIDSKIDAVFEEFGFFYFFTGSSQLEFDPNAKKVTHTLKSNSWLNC

Neutrophil collagenase, sequence (P22894 whole entry): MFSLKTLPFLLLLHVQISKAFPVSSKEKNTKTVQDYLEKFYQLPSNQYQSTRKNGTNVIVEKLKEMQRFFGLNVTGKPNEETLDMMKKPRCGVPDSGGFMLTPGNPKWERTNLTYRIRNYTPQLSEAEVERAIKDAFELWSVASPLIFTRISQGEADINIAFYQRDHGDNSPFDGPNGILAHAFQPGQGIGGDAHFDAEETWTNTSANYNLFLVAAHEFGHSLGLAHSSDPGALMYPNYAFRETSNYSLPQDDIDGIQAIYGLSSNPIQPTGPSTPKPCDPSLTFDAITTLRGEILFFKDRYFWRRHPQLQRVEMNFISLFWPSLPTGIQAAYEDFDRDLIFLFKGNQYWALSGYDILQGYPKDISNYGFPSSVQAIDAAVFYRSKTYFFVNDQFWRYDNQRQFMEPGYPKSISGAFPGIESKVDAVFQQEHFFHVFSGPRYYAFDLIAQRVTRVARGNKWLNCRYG
Matrix metalloproteinase-9, sequence (P14780 whole entry): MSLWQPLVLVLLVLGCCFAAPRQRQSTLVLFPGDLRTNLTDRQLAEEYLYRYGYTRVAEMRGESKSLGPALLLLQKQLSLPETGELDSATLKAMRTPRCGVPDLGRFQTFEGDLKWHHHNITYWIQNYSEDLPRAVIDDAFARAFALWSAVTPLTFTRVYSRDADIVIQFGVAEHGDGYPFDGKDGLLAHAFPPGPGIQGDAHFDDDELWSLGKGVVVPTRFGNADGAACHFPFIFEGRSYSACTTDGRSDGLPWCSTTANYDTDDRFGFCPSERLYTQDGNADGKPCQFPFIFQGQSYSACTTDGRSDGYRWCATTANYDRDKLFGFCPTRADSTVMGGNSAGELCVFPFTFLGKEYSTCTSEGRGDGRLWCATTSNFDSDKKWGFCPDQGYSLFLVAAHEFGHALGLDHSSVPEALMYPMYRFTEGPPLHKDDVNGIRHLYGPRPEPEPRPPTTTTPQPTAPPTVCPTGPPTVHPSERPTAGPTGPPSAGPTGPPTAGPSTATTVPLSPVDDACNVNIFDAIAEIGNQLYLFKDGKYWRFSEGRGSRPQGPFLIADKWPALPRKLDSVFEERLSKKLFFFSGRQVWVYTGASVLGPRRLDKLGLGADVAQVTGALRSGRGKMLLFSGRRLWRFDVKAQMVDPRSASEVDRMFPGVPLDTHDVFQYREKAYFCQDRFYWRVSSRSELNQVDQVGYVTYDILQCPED
72 kDa type IV collagenase, sequence (P08253 whole entry): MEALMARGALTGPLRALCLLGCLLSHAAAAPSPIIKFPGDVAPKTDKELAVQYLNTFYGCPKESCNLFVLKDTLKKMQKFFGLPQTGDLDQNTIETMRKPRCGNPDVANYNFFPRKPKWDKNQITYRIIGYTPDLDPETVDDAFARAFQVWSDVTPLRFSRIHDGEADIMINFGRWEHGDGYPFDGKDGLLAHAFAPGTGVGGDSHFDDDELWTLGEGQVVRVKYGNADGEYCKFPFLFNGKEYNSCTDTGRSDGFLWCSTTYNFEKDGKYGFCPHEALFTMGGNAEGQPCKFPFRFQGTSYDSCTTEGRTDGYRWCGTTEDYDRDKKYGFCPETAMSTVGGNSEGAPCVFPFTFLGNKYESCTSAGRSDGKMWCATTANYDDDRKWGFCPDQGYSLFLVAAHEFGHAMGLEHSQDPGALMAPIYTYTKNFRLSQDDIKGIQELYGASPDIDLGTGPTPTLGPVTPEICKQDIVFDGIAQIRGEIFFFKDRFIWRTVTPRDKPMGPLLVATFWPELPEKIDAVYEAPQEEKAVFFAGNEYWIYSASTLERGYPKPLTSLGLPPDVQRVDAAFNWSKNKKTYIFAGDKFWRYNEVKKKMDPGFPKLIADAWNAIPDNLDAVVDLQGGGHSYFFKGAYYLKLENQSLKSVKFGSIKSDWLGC

| Structure (SMILES) | IC50 (Matrilysin) | IC50 [1] | IC50 [2] | IC50 (Interstitial collagenase) | IC50 (Neutrophil collagenase) | IC50 (Stromelysin-1) |
| --- | --- | --- | --- | --- | --- | --- |
| CNC(=O)[C@H](Cc1ccccc1)NC(=O)[C@@H](CC(=O)NO)CC(C)C | 0.0083 µM | 0.00038 µM | – | – | – | – |
| CNC(=O)[C@H](Cc1ccccc1)NC(=O)[C@@H](N)CC(C)C | > 300 µM | > 300 µM | > 300 µM | – | – | – |
| CNC(=O)[C@H](Cc1ccccc1)NC(=O)[C@@H](CC(C)C)NC(=O)NO | > 300 µM | 200 µM | > 300 µM | > 300 µM | 150 µM | > 300 µM |
| CNC(=O)[C@H](Cc1ccccc1)NC(=O)[C@H](CC(=O)NO)CC(C)C | 4.1 µM | 0.15 µM | – | – | – | – |
| CNC(=O)[C@H](Cc1ccccc1)NC(=O)[C@H](CC(C)C)NC(=O)NO | > 300 µM | 20 µM | 60 µM | 270 µM | 70 µM | > 300 µM |
| CNC(=O)[C@H](Cc1ccccc1)NC(=O)[C@H](N)CC(C)C | > 300 µM | > 300 µM | > 300 µM | > 300 µM | > 300 µM | > 300 µM |
| COC(=O)[C@H](Cc1ccccc1)NC(=O)[C@H](CC(C)C)NC(=O)OCc1ccccc1 (Cbz-Leu-Phe-OMe) | > 300 µM | > 300 µM | > 300 µM | > 300 µM | > 300 µM | > 300 µM |
